According to ChEMBL document CHEMBL5131398, “Novel nucleocapsid protein-targeting phenanthridine inhibitors of SARS-CoV-2” (Eur J Med Chem, 2022):
pKd: −log10 of the molar value.

Experiments:
[1] = system: Severe acute respiratory syndrome coronavirus 2; experiment: Binding affinity to N-terminal 6-histidine tagged Severe acute respiratory syndrome coronavirus 2 nucleocapsid protein overexpressed in Escherichia coli BL21 (DE3) assessed as response unit by SPR assay
In short: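 Single-concentration binding screen: compounds at 200 μM over a surface carrying >10000 RU NPro. 120 s contact, 180 s dissociation, running buffer with 5% DMSO, solvent correction applied. Running buffer served as negative control.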

[2] = Binding affinity to N-terminal 6-histidine tagged Severe acute respiratory syndrome coronavirus 2 nucleocapsid protein overexpressed in Escherichia coli BL21 (DE3) assessed as dissociation constant by SPR assay

Row | SMILES | Activity [1] | pKd [2]
1 | CCc1cccc2c1N(C)Cc1cc(OCc3cc(C)nn3C)c(OCc3cc(C)nn3C)cc1-2 | 211 RU | 4.97
2 | CCn1c(=O)c2cc(OC)c(OC)cc2c2cccc(N)c21 | 23.1 RU | –
3 | CCN1Cc2cc(OC)c(OC)cc2-c2cccc(NCC(F)(F)F)c21 | 125 RU | 4.98
4 | CCn1c(=O)c2cc(OC)c(OC)cc2c2cccc(NC(=O)CCC(=O)OC)c21 | 13.1 RU | –
5 | COc1cc2cnc3c(C)cccc3c2cc1OC | 29.4 RU | –
6 | CCC(=O)Nc1cccc2c1N(CC)Cc1cc(OC)c(OC)cc1-2 | 10.6 RU | –
7 | COc1cc2c(cc1OC)-c1cccc(C)c1N(C(=O)C(F)(F)F)C2 | 57.5 RU | –
8 | CCn1c(=O)c2cc(OC)c(OC)cc2c2cccc(C(=O)O)c21 | 33.5 RU | –
9 | CCN1Cc2cc(OC)c(OC)cc2-c2cccc(NC(=O)C(F)(F)F)c21 | 101 RU | –
10 | COc1ccc2c(c1)CN(C)c1c(C)cccc1-2 | 34.9 RU | –
11 | CCN1Cc2cc(OC)c(OC)cc2-c2cccc(NC(C)=O)c21 | 14.3 RU | –
12 | CCc1cccc2c1N(C(=O)CBr)Cc1ccc(OC)cc1-2 | 22 RU | –
13 | CCn1c(=O)c2cc(OC)c(OC)cc2c2cccc(NC(C)=O)c21 | 17.7 RU | –
14 | CCN1Cc2cc(OC)c(OC)cc2-c2cccc(N)c21 | 145 RU | –
15 | CCc1cccc2c1ncc1ccc(OC)cc12 | 30.7 RU | –
16 | Cc1cccc2c1N(C)Cc1cc(O)ccc1-2 | 35 RU | –
17 | CCN1Cc2cc(OC)c(OC)cc2-c2cccc(NC(=O)C(C)C)c21 | 11.8 RU | –
